According to ChEMBL document CHEMBL4020842, “Discovery of N1-(4-((7-Cyclopentyl-6-(dimethylcarbamoyl)-7 H-pyrrolo[2,3- d]pyrimidin-2-yl)amino)phenyl)- N8-hydroxyoctanediamide as a Novel Inhibitor Targeting Cyclin-dependent Kinase 4/9 (CDK4/9) and Histone Deacetlyase1 (HDAC1) against Malignant Cancer” (J Med Chem, 2018):
Calls of active or inactive are those of the source. No cut-off for these calls is given here.

Experiments:
[1] = tested on: HepG2; experiment: Induction of apoptosis in human HepG2 cells assessed as live cells at 10 uM after 48 hrs by annexin V-FITC/propidium iodide staining based flow cytometry (reference value: 96.7%); assay type: functional
[2] = tested on: NCI-H460; experiment: Induction of apoptosis in human NCI-H460 cells assessed as late apoptotic cells at 1 uM after 48 hrs by annexin V-FITC/propidium iodide staining based flow cytometry (reference value: 1.29%); assay type: functional
[3] = tested on: NCI-H460; experiment: Induction of apoptosis in human NCI-H460 cells assessed as early apoptotic cells at 1 uM after 48 hrs by annexin V-FITC/propidium iodide staining based flow cytometry (reference value: 0.11%); assay type: functional
[4] = tested on: T47D; experiment: Induction of apoptosis in human T47D cells assessed as live cells at 5 uM after 48 hrs by annexin V-FITC/propidium iodide staining based flow cytometry (reference value: 85.3%); assay type: functional
[5] = tested on: MDA-MB-231; experiment: Induction of apoptosis in human MDA-MB-231 cells assessed as necrotic cells at 5 uM after 48 hrs by annexin V-FITC/propidium iodide staining based flow cytometry (reference value: […]); assay type: functional
[6] = tested on: MDA-MB-231; experiment: Induction of apoptosis in human MDA-MB-231 cells assessed as live cells at 1 uM after 48 hrs by annexin V-FITC/propidium iodide staining based flow cytometry (reference value: 98.1%); assay type: functional
[7] = tested on: Hep 3B2; experiment: Cell cycle arrest in human Hep3B cells assessed as accumulation at G2 phase at 2.5 to 10 uM after 24 hrs by propidium iodide staining based flow cytometry; assay type: functional
In short: (§1)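 Cells were exposed for 24 h to a range of concentrations (625 nM, 2.5 and 10 µM), with DMSO vehicle as control. They were then stained with propidium iodide and analysed by flow cytometry to obtain the percentages of cells in G0/G1, S and G2 phases.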

[8] = tested on: Hep 3B2; experiment: Cell cycle arrest in human Hep3B cells assessed as accumulation at G0/G1 phase at 625 nM after 24 hrs by propidium iodide staining based flow cytometry; assay type: functional; in short: as §1
[9] = tested on: A549; experiment: Cell cycle arrest in human A549 cells assessed as decrease in S-phase at 625 nM after 24 hrs by propidium iodide staining based flow cytometry; assay type: functional; in short: as §1
[10] = tested on: A549; experiment: Cell cycle arrest in human A549 cells assessed as accumulation at G0/G1 phase at 625 nM after 24 hrs by propidium iodide staining based flow cytometry; assay type: functional; in short: as §1
[11] = tested on: NCI-H460; experiment: Cell cycle arrest in human NCI-H460 cells assessed as decrease in S-phase at 625 nM after 24 hrs by propidium iodide staining based flow cytometry; assay type: functional; in short: as §1
[12] = target: CDK3/Cyclin E (Homo sapiens) (UniProt P24864+Q00526); experiment: Inhibition of recombinant human full length C-terminal 6His-tagged CDK3/N-terminal GST-tagged Cyclin-E co-expressed in baculovirus infected sf21 cells at 1 uM relative to control
Sequence of CDK3/Cyclin E (Homo sapiens) (P24864 whole entry, looked up): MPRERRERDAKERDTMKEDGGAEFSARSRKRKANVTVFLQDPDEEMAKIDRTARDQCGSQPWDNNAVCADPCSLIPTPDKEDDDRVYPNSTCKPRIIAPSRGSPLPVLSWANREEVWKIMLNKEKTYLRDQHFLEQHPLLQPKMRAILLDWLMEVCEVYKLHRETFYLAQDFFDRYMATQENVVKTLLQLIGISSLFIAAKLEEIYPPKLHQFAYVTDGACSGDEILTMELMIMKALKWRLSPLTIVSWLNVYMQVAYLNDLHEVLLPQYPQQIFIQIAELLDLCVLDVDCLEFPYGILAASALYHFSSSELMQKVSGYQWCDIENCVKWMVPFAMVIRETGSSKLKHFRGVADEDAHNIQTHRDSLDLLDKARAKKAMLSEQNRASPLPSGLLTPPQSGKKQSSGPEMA
Sequence of CDK3/Cyclin E (Homo sapiens) (Q00526 whole entry, looked up): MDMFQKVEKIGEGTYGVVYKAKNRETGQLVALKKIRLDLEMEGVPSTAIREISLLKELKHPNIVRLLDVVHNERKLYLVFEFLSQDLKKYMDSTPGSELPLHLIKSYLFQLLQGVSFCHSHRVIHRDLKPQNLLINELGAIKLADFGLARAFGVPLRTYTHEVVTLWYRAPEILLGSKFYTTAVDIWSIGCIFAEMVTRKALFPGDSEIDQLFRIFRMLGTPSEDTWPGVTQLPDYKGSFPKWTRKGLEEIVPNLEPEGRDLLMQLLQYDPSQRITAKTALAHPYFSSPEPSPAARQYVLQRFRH

[13] = target: Vascular endothelial growth factor receptor 3 (Homo sapiens, UniProt P35916); experiment: Inhibition of recombinant human N-terminal GST-tagged FLT4 (800-end residues) expressed in baculovirus infected sf21 cells
Sequence of Vascular endothelial growth factor receptor 3 (P35916 whole entry): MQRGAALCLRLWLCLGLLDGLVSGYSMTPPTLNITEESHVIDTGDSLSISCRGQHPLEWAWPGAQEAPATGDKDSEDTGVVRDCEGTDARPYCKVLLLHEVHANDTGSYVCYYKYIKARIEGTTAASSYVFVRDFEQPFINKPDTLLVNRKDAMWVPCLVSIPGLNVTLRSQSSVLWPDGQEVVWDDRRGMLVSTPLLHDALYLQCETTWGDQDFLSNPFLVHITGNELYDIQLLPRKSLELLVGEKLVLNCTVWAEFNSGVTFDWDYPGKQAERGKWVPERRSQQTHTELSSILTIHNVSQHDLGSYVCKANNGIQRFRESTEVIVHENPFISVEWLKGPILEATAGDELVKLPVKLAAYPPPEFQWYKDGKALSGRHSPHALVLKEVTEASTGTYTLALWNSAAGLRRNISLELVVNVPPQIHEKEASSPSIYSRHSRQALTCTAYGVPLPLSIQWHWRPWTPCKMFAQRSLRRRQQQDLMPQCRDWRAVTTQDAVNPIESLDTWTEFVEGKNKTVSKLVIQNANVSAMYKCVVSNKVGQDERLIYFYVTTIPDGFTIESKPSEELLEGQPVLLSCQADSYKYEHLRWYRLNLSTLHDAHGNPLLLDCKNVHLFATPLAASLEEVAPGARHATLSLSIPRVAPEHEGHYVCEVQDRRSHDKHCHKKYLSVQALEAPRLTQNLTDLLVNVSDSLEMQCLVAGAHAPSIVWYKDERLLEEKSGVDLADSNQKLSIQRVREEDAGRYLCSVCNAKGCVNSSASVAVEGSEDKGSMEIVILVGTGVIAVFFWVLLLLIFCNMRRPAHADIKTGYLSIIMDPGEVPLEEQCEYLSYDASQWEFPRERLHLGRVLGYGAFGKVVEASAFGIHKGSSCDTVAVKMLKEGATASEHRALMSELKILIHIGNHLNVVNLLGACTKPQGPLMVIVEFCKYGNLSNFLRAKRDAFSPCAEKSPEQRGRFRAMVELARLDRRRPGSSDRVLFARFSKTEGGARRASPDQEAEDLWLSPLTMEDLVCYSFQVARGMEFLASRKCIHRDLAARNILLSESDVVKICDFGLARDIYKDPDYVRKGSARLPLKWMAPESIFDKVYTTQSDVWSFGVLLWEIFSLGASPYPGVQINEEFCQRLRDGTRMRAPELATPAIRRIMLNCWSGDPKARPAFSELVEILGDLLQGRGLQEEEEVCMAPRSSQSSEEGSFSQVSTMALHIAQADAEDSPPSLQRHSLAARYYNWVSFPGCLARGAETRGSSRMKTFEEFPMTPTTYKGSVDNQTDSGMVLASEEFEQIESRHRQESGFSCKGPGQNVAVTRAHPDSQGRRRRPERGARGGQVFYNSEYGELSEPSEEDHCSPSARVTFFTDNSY

[14] = target: Calcium/calmodulin-dependent protein kinase kinase 2 (Homo sapiens, UniProt Q96RR4); experiment: Inhibition of recombinant human full length C-terminal 6His-tagged CaMKK2 expressed in baculovirus infected sf21 cells
Sequence of Calcium/calmodulin-dependent protein kinase kinase 2 (Q96RR4 whole entry): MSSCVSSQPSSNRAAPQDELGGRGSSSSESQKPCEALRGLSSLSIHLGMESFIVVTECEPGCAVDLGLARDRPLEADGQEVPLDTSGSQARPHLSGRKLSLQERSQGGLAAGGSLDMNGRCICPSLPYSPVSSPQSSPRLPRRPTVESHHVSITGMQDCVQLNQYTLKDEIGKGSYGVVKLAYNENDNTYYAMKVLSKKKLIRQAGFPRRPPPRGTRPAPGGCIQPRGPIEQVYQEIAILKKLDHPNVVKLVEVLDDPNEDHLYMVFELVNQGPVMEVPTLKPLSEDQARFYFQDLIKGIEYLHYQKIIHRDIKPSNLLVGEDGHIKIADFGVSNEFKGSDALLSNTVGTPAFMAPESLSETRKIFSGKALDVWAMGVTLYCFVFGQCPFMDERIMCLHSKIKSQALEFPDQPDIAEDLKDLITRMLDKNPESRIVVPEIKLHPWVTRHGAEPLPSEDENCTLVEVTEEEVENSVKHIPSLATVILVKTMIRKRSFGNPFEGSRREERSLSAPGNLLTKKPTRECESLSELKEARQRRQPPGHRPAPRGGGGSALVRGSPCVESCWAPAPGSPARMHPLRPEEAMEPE

[15] = target: T1, Histone deacetylase 1 (Homo sapiens, UniProt Q13547); experiment: Potency index, ratio of vorinostat IC50 to compound IC50 for HDAC1 (unknown origin)
T1 sequence (Q13547 whole entry): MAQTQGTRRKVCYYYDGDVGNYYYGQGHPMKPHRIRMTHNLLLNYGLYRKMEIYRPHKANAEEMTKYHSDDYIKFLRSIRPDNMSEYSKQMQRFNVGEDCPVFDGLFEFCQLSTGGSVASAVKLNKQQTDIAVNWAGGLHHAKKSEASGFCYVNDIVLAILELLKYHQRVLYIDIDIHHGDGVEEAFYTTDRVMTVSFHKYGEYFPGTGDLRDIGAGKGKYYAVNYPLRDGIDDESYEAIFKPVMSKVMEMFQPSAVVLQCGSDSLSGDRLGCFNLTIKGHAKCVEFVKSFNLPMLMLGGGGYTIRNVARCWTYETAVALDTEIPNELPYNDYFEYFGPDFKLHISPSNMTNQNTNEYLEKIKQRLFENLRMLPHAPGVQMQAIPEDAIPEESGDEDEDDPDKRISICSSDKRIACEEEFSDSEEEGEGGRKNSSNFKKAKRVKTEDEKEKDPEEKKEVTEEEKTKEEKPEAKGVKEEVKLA

[16] = tested on: HepG2; experiment: Induction of apoptosis in human HepG2 cells assessed as live cells at 1 uM after 48 hrs by annexin V-FITC/propidium iodide staining based flow cytometry (reference value: 96.7%); assay type: functional
[17] = tested on: HepG2; experiment: Induction of apoptosis in human HepG2 cells assessed as necrotic cells at 5 uM after 48 hrs by annexin V-FITC/propidium iodide staining based flow cytometry (reference value: 2.32%); assay type: functional
[18] = tested on: Hep 3B2; experiment: Induction of apoptosis in human Hep3B cells assessed as live cells at 10 uM after 48 hrs by annexin V-FITC/propidium iodide staining based flow cytometry (reference value: 97.9%); assay type: functional
[19] = tested on: Hep 3B2; experiment: Induction of apoptosis in human Hep3B cells assessed as late apoptotic cells at 10 uM after 48 hrs by annexin V-FITC/propidium iodide staining based flow cytometry (reference value: 5.25%); assay type: functional
[20] = tested on: MDA-MB-231; experiment: Downregulation of Cyclin-D1 protein expression in human MDA-MB-231 cells after 48 hrs by Western blot method; assay type: functional, cell-based
In short: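 Treated cells were lysed and CDK4 and cyclin D1 protein levels were assessed by Western blot.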

[21] = target: CDK4/CDK9 (Homo sapiens) (UniProt P11802+P50750); experiment: Inhibition of CDK4/CDK9 in human A549 cells assessed as reduction in Rb phosphorylation at Ser807/811 residues at 1 uM after 48 hrs by Western blot method; assay type: cell-based
Sequence of CDK4/CDK9 (Homo sapiens) (P11802 whole entry, looked up): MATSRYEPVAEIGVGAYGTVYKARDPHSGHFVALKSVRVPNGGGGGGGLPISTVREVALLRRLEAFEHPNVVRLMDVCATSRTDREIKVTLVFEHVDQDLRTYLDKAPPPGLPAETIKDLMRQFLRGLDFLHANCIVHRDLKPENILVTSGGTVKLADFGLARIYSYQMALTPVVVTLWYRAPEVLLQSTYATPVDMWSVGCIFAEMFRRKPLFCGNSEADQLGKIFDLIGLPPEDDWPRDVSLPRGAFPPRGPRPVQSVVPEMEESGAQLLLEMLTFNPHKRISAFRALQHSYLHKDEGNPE
Sequence of CDK4/CDK9 (Homo sapiens) (P50750 whole entry, looked up): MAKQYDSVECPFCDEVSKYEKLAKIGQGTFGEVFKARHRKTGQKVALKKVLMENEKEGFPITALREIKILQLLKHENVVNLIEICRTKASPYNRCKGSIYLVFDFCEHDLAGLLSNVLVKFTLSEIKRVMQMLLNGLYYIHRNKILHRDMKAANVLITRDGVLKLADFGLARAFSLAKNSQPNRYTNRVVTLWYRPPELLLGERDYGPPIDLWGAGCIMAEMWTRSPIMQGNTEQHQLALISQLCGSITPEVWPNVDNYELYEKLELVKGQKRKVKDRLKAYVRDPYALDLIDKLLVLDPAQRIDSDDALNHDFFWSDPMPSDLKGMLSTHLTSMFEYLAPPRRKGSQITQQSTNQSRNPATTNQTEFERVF

[22] = target: T1, Histone deacetylase 1; experiment: Inhibition of HDAC1 in human T47D cells assessed as increase in acetylated-histone H3 level at 1 to 5 uM after 48 hrs by Western blot method; assay type: cell-based
[23] = target: T1, Histone deacetylase 1; experiment: Inhibition of HDAC1 in human A549 cells assessed as increase in acetylated-histone H3 level at 1 to 5 uM after 48 hrs by Western blot method; assay type: cell-based
[24] = tested on: MDA-MB-231; experiment: Induction of apoptosis in human MDA-MB-231 cells assessed as reduction in Bcl2 protein expression after 48 hrs by Western blot method; assay type: functional, cell-based
In short: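 Cells were treated with or without test agent, alongside a control, for 48h. They were then lysed and analysed by Western blot for Bcl-2 protein and cleaved caspase 3.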

[25] = tested on: A549; experiment: Induction of apoptosis in human A549 cells assessed as reduction in Bcl2 protein expression after 48 hrs by Western blot method; assay type: functional, cell-based
In short: (§2)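 Cells were treated with or without compound and control for 48 h, then lysed. Bcl-2 and cleaved caspase 3 were assessed by Western blot.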

[26] = tested on: A549; experiment: Induction of apoptosis in human A549 cells assessed as caspase-3 cleavage after 48 hrs by Western blot method; assay type: functional, cell-based; in short: as §2
[27] = target: T1, Histone deacetylase 1; experiment: Inhibition of HDAC1 in human HepG2 cells assessed as increase in p53 phosphorylation at Ser15 residue at 1 to 5 uM after 48 hrs by Western blot method; assay type: cell-based
[28] = Lipophilicity, log P of the compound by HPLC based shake flask method; assay type: physicochemical
[29] = Lipophilicity, log D of the compound at pH 7.4 by HPLC based shake flask method; assay type: physicochemical; conditions: buffer
[30] = tested on: 4T1; experiment: Antitumor activity against mouse Fluc-labeled 4T1 cells implanted in Balb/c mouse assessed as tumor growth inhibition administered ip daily for 18 days measured after 8 to 25 days by bioluminescence assay; assay type: functional, organism-based
In short: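 Luciferase (Fluc) reporter introduced into 4T1 cells by lentiviral transduction. Cells implanted orthotopically into mammary fat pads of female BALB/c mice aged 6–8 weeks. Once tumours averaged 100 mm3, dosing was daily by IP injection. Bioluminescence imaging was done at days 8 and 25 to reflect viable tumour cell number. Tumour weight was recorded at study end.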

[31] = tested on: 4T1; experiment: Antitumor activity against mouse Fluc-labeled 4T1 cells implanted in Balb/c mouse assessed as tumor growth inhibition at 90 mg/kg, po administered daily via gavage for 18 days by bioluminescence assay relative to control; assay type: functional; conditions: 4T1, po, 432 h, read-out: TGI
In short: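 Fluc-labelled 4T1 cells (lentiviral transduction) were implanted orthotopically into the mammary fat pads of female BALB/c mice aged 6–8 weeks. Treatment started once tumours averaged 100 mm3, given daily by oral gavage. Tumour burden was followed by bioluminescence imaging of Fluc reporter expression.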

CN(C)C(=O)c1cc2cnc(Nc3ccc(NC(=O)CCCCCCC(=O)NO)cc3)nc2n1C1CCCC1
Activity [1]: 73.3%
Activity [2]: 1.48%
Activity [3]: 0.28%
Activity [4]: 76.5%
Activity [5]: 1.36%
Activity [6]: 95.6%
Activity [7]: Active
Activity [8]: Active
Activity [9]: Active
Activity [10]: Active
Activity [11]: Active
inhibition [12]: 68%
IC50 [13]: 0.043 µM
IC50 [14]: 0.053 µM
Ratio IC50 [15]: > 10
Activity [16]: 87.4%
Activity [17]: 6.13%
Activity [18]: 72.8%
Activity [19]: 15%
Activity [20]: Dose-dependent effect
inhibition [21]: Active
inhibition [22]: Active
inhibition [23]: Active
Activity [24]: Active
Activity [25]: Active
Activity [26]: Active
inhibition [27]: Active
logP [28]: 2.62
logD [29]: 2.02
TGI [30]: Dose-dependent effect
inhibition in vivo at 90 mg/kg [31]: 70.3%
